Activity and IC50 data for three compounds are collected here from ChEMBL document CHEMBL3576809, “Thiasporines A-C, thiazine and thiazole derivatives from a marine-derived Actinomycetospora chlora” (J Nat Prod, 2015).

Calls of active or inactive are those of the source. The calls are words filed in the database; no cut-off is given here.

Holding throughout (assay type): functional, cell-based
Test [1] relates to A549. Description: Cytotoxicity against human A549 cells assessed as cell viability at 0.001 to 50 uM after 96 hrs by Cell Titer Glo assay. The method, boiled down:
(§1)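 Cells grown in RPMI/L-glutamine with 1000 U/mL penicillin, 1 mg/mL streptomycin and 5% FBS at 37 °C, 5% CO2, then plated in 384-well plates overnight. Compounds in DMSO were added at final 50 μM to 1 nM (0.5% DMSO final) for 96 h. CellTiter-Glo (1:2 in medium) was added, 10 min at room temperature, and luminescence normalized to DMSO-only wells.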
(Cellular ATP, detected with luciferase, serves as a proxy for viable cell number.)

Test [2] deals with NCI-H2122. Description: Cytotoxicity against human NCI-H2122 cells assessed as cell viability at 0.001 to 50 uM after 96 hrs by Cell Titer Glo assay. The method, boiled down:
as §1

The subject of test [3] is HCC366. As to the kind of experiment: Cytotoxicity against human HCC366 cells assessed as cell viability at 0.001 to 50 uM after 96 hrs by Cell Titer Glo assay. The essentials:
as §1

Test [4] deals with HCC44. As to the kind of experiment: Cytotoxicity against human HCC44 cells assessed as cell viability at 0.001 to 50 uM after 96 hrs by Cell Titer Glo assay. The essentials:
as §1

Test [5] has as its system A549. Description: Cytotoxicity against human A549 cells assessed as cell viability up to 24 uM after 96 hrs by Cell Titer Glo assay. The method, boiled down: (§2)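 NSCLC lines were kept in RPMI/L-glutamine with penicillin, streptomycin and 5% FBS (37 °C, 5% CO2) and seeded in 384-well plates overnight. DMSO-dissolved compounds were added (final DMSO 0.5%) and incubated 96 h. Viability was read as CellTiter-Glo luminescence after 10 min at room temperature and normalized to untreated cell-plus-DMSO wells.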

The test system of test [6] is NCI-H2122. As to the kind of experiment: Cytotoxicity against human NCI-H2122 cells assessed as cell viability after 96 hrs by Cell Titer Glo assay. To be noted: NCI-H2122, 96 h. The essentials:
as §2

In test [7] the test system is HCC44. Description: Cytotoxicity against human HCC44 cells assessed as cell viability up to 24 uM after 96 hrs by Cell Titer Glo assay. The essentials:
as §2

The subject of test [8] is HCC366. As to the kind of experiment: Cytotoxicity against human HCC366 cells assessed as cell viability up to 24 uM after 96 hrs by Cell Titer Glo assay. The essentials:
as §2

Turning to `CNc1ccccc1-c1nc(C(=O)OC)cs1`, the outcome in the test with A549 [1], in the test with NCI-H2122 [2], in the test on HCC366 [3] and with HCC44 [4] was inactive.
On to `Nc1ccccc1-c1nc(=O)c(O)cs1`, for which the outcome in the test on A549 [5], in the test on HCC44 [7] and in the test on HCC366 [8] was inactive. In addition, in the test on NCI-H2122 [6], the IC50 (usually the midpoint of a concentration-inhibition curve) stood at 5.4 µM.
`CNc1ccccc1-c1nc(C(=O)O)cs1`: the outcome in the test with A549 [1], in the test on NCI-H2122 [2], with HCC366 [3] and in the test on HCC44 [4] was inactive.
